Data: ChEMBL document CHEMBL1134480, “Antiplasmodial activity and cytotoxicity of bis-, tris-, and tetraquinolines with linear or cyclic amino linkers” (J Med Chem, 2001)

Columns and labels:
[1] = test system: MRC5; experiment: Cytotoxicity against MRC-5 cells at concentration 8 uM; format: functional; conditions: Homo sapiens
Method in brief: (§1)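 MRC-5 human embryonic lung diploid cells were seeded at 5000 per well. After 24 h the cells were washed and exposed to 2-fold drug dilutions in RPMI + 5% FCS, with final DMSO below 0.5%. Incubation was 7 days at 37 °C in 5% CO2. Viability was read by MTT absorbance at 540 nm.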

[2] = species: Mus musculus; experiment: In vitro cytotoxic activity against mouse peritoneal macrophages at a concentration 2 uM; Non-toxic; format: functional
[3] = test system: Plasmodium falciparum; experiment: In vitro growth inhibition of Plasmodium falciparum FcB1R; format: functional, organism-based
Method in brief: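 Asynchronous P. falciparum cultures were grown in human erythrocytes at 0.5% parasitemia and 1% hematocrit. They were exposed to serial drug dilutions, with DMSO ≤0.1%, for 24 h at 37 °C before adding 0.5 µCi [3H]hypoxanthine per well. Inhibition was measured as incorporated radioactivity versus drug-free controls on the same plate. IC50 came from concentration–response curves, reported as mean ± SD of three independent experiments; FcB1R used several experiments.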

[4] = test system: MRC5; experiment: Cytotoxicity against MRC-5 cells at concentration 32 uM; format: functional; conditions: Homo sapiens; method in brief: as §1
[5] = test system: MRC5; experiment: Cytotoxicity against MRC-5 cells at concentration 0.5 uM; format: functional; conditions: Homo sapiens; method in brief: as §1
[6] = In vitro cytotoxicity against mouse peritoneal macrophages at concentration 8 uM; Toxic; format: toxicity
[7] = In vitro cytotoxicity against mouse peritoneal macrophages at concentration 32 uM; Toxic; format: toxicity
[8] = test system: MRC5; experiment: Cytotoxicity against MRC-5 cells at concentration 1 uM; format: functional; conditions: Homo sapiens; method in brief: as §1
[9] = test system: Plasmodium falciparum; experiment: (§2) In vitro growth inhibition of Plasmodium falciparum W2; format: functional, organism-based
Method in brief: (§3)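 Asynchronous P. falciparum cultures in human erythrocytes (0.5% parasitemia, 1% final hematocrit) exposed to serially diluted drug for 24 h at 37 °C, then pulsed with 0.5 µCi [³H]hypoxanthine per well. Inhibition from incorporated radioactivity versus drug-free control on the same plate; IC50 from concentration-response curve; mean ± SD of three independent experiments. DMSO ≤0.1% final.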

[10] = test system: Plasmodium falciparum; experiment: (§4) In vitro growth inhibition of Plasmodium falciparum F32; format: functional, organism-based; method in brief: as §3
[11] = In vitro cytotoxic activity against mouse peritoneal macrophages at a concentration 8 uM; Toxic; format: toxicity
[12] = test system: Plasmodium falciparum; experiment: In vitro growth inhibition of Plasmodium falciparum D6; format: functional, organism-based; method in brief: as §3
[13] = In vitro cytotoxic activity against mouse peritoneal macrophages at a concentration 32 uM; Toxic; format: toxicity
[14] = species: Mus musculus; experiment: In vitro cytotoxic activity against mouse peritoneal macrophages at a concentration 8 uM; Non-toxic; format: functional
[15] = In vitro cytotoxic activity against mouse peritoneal macrophages at concentration 32 uM; Toxic; format: toxicity
[16] = test system: Plasmodium falciparum; experiment: as §4; format: functional, organism-based; remark: listed apart in the source
[17] = Inhibition of haem polymerization
Method in brief: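 Insoluble FcB1R trophozoite material (~4 × 10^7 parasites) was mixed with 0.3 mM bovine haematin in 60 mM sodium acetate, pH 5, plus drug at varied concentrations and 1% DMSO, then incubated 4 h at 37 °C. The washed pellet was treated with SDS, and polymerized haem was dissolved in NaOH and read at 404 nm. Values were corrected for endogenous haemozoin to give IC50. Data are the mean of two independent experiments, each run in duplicate.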

[18] = test system: Plasmodium falciparum; experiment: as §2; format: functional, organism-based; remark: listed apart in the source

Question: Which results are given for Clc1ccc2c(NCCCCNCCCNc3ccnc4cc(Cl)ccc34)ccnc2c1?
Answer: cytotoxicity at 8 µM [1]: 100%; Cytotoxicity [2]: Not toxic; IC50 [3]: 57 nM; cytotoxicity at 32 µM [4]: 100%; cytotoxicity at 0.5 µM [5]: 0%; Cytotoxicity [6]: Toxic; Cytotoxicity [7]: Toxic; cytotoxicity at 1 µM [8]: 0%

Question: Which results are given for O=C(CCN1CCCCC1)N1CCN(c2ccnc3cc(Cl)ccc23)CCN(c2ccnc3cc(Cl)ccc23)CC1?
Answer: IC50 [9]: 50.2 nM; IC50 [10]: 16.1 nM; cytotoxicity at 8 µM [1]: 87%; Cytotoxicity [11]: Toxic; Cytotoxicity [2]: Not toxic; IC50 [3]: 38.6 nM; IC50 [12]: 18.9 nM; Cytotoxicity [13]: Toxic; cytotoxicity at 32 µM [4]: 91%; cytotoxicity at 0.5 µM [5]: 0%; cytotoxicity at 1 µM [8]: 0%

Question: For Clc1ccc2c(N3CCCNCCN(c4ccnc5cc(Cl)ccc45)CCCNCC3)ccnc2c1, which cytotoxicity at 8 µM [1] is on record?
Answer: 0%

Question: And the Cytotoxicity [14]?
Answer: Not toxic

Question: What about the Cytotoxicity [15] of the same molecule?
Answer: Toxic

Question: What about the Cytotoxicity [2] of the same molecule?
Answer: Not toxic

Question: What about the IC50 [3] of the same molecule?
Answer: > 1000 nM

Question: What about the cytotoxicity at 32 µM [4] of the same molecule?
Answer: 98%

Question: And the cytotoxicity at 0.5 µM [5]?
Answer: 0%

Question: And the cytotoxicity at 1 µM [8]?
Answer: 0%

Question: With Clc1ccc2c(N3CCNCCN(c4ccnc5cc(Cl)ccc45)CC3)ccnc2c1 as the molecule, how does the IC50 [16] read?
Answer: 64.6 nM

Question: And the IC50 [17]?
Answer: 170000 nM

Question: What about the IC50 [18] of the same molecule?
Answer: 170 nM

Question: And the cytotoxicity at 8 µM [1]?
Answer: 0%

Question: And the Cytotoxicity [14]?
Answer: Not toxic

Question: And the Cytotoxicity [2]?
Answer: Not toxic

Question: What about the IC50 [12] of the same molecule?
Answer: 74.5 nM

Question: And the cytotoxicity at 32 µM [4]?
Answer: 0%

Question: What about the cytotoxicity at 0.5 µM [5] of the same molecule?
Answer: 0%

Question: What about the cytotoxicity at 1 µM [8] of the same molecule?
Answer: 0%
